{"data": "Results from different studies", "cell line": "NCI-H23", "read-out": "cell growth or viability", "note": "Each line is one published result; the experiments were not run side by side."}
{"SMILES": "O=C(/C=C/c1ccc2c(=O)n(CC3CCCCC3)cnc2c1)NO", "test": "SRB", "setting": "48 h", "quantity": "IC50", "result": "2.29 µM"}
{"SMILES": "COc1ccc(C(=O)/C=C/c2ccc3ccccc3c2)cc1S(N)(=O)=O", "test": "SRB", "setting": "10 µM", "quantity": "inhibition", "result": "124%"}
{"SMILES": "Cc1cc(C)n(C(=S)[S][Au][PH](CCCCCC[PH]([Au][S]C(=S)n2nc(C)cc2C)(c2ccccc2)c2ccccc2)(c2ccccc2)c2ccccc2)n1", "test": "SRB", "quantity": "GI50", "result": "1.54 µM"}
{"SMILES": "CCCc1n(Cc2ccc3ccccc3n2)cc[n+]1Cc1ccc2ccccc2n1", "test": "SRB", "quantity": "TGI", "result": "15 µM"}
{"SMILES": "O=C(/C=C/c1ccc2c(=O)n(CCO)cnc2c1)NO", "test": "SRB", "setting": "48 h", "quantity": "IC50", "result": "4.2 µM"}
{"SMILES": "COc1ccc(C(=O)/C=C/c2cccc(Br)c2)cc1S(N)(=O)=O", "test": "SRB", "setting": "10 µM", "quantity": "inhibition", "result": "166%"}
{"SMILES": "O=C1Nc2ccccc2C1=NNc1nnc2n1N=C(c1ccccc1)CS2", "test": "SRB", "setting": "10 µM", "quantity": "inhibition", "result": "31%"}
{"SMILES": "CCc1n(Cc2ccc3ccccc3n2)cc[n+]1Cc1ccc2ccccc2n1", "test": "SRB", "quantity": "GI50", "result": "0.257 µM"}
{"SMILES": "COc1cc(-c2ccc(-c3ccc(C(=N)N)nc3)s2)cc(OC)c1OC", "test": "SRB", "quantity": "GI50", "result": "6.4 µM"}
{"SMILES": "COc1ccccc1/C=C/C(=O)c1ccc(OC)c(S(N)(=O)=O)c1", "test": "SRB", "setting": "48 h", "quantity": "GI50", "result": "2.3 µM"}
{"SMILES": "COc1ccc(-c2ccc(-c3ccc(C(=N)N)nc3)s2)cc1Cl", "test": "SRB", "quantity": "GI50", "result": "1.8 µM"}
{"SMILES": "c1ccc2cc(Cn3cc[n+](Cc4ccc5ccccc5c4)c3)ccc2c1", "test": "SRB", "quantity": "TGI", "result": "10.1 µM"}
{"SMILES": "COc1ccc(C(=O)/C=C/c2ccc3c(c2)OCCO3)cc1S(N)(=O)=O", "test": "SRB", "setting": "10 µM", "quantity": "inhibition", "result": "27%"}
{"SMILES": "C[C@]12CC[C@@H]3c4ccc(O)cc4CC[C@H]3[C@@H]1CC[C@@H]2O", "test": "ATP luminescence", "setting": "72 h", "quantity": "EC90", "result": "78.5 µM"}
{"SMILES": "CCCCc1n(Cc2ccc3ccccc3n2)cc[n+]1Cc1ccc2ccccc2n1", "test": "SRB", "quantity": "TGI", "result": "7.27 µM"}
{"SMILES": "COc1ccc(C(=O)/C=C/c2cccc3ccccc23)cc1S(N)(=O)=O", "test": "SRB", "setting": "48 h", "quantity": "GI50", "result": "2.2 µM"}
{"SMILES": "O=C1NC(=NCc2cccs2)S/C1=C\\c1ccc2ncccc2c1", "quantity": "IC50", "result": "> 10 µM"}
